LMPTP inh: blocks human LMPTP phosphatase. P24666. recombinant LMPTP-A, OMFP fluorogenic substrate, fluorescence intensity. inhibition, % at 20 µM. 360,000 tested, 0.22% active. AID 651560;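 active = compounds that cut the enzyme signal by at least half of the control window in the single-dose screen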;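 note: plate controls were DMSO wells with enzyme plus substrate for no effect and substrate without enzyme for full effect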
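Test system – LMPTP-A enzyme · Amount – LMPTP-A at 0.625 nM final in the reaction · Buffer or medium – Bis-Tris pH 6.0, DTT, detergent · Reagent – OMFP 400 µM · Doses – single 20 µM dose · Schedule – reaction 50 min, room temperature, dark · Detection – fluorescence intensity of OMFP turnover product · Evaluation – percent inhibition versus substrate-only and uninhibited controls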
SUMO1-SIM PPI: modulators of human SUMO1-mediated protein-protein interactions. P63165. SUMO1 binding to a labelled peptide, TR-FRET, 1 h. inhibition, % at 20 µM. 360,000 tested, 0.33% active; in the data active = inhibition above about 37%
Target sequence (P63165 whole entry, looked up): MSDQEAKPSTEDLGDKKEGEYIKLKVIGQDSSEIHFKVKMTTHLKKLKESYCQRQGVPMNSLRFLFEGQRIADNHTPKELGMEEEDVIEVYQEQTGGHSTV
DNMT1 block: DNMT1 (human) enzyme inhibition; 360,000 tested, 0.83% active; inhibition (reported as % activation of signal), % at 10 µM; P26358; DNMT1 molecular beacon, Hinp1I cleavage, fluorescence; in the data active = inhibition above about 50%
Scp1 inh: blocks human Scp-1 phosphatase activity | inhibition, % at 20 µM | 340,000 tested, 0.88% active | Q9GZU7 | Recombinant Scp1, phosphopeptide, malachite green phosphate absorbance;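 active = inhibition above about 50% at 20 µM, limit read from the data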;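 note: plate controls were DMSO wells with enzyme for no effect and wells lacking enzyme for full effect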
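Test system: SCP-1 phosphatase catalytic domain, residues 76-261; measured by: colorimetric phosphate reagent with accelerator and stabiliser, absorbance at 630 nm; timing: enzyme reaction 45 min at room temperature, colour 5 min, stabilisation 30 min; also added: Phosphorylated 17-residue peptide substrate; compound dosing: one concentration, 20 µM, with 1.0% DMSO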
STEP block: inhibitors of human striatal-enriched phosphatase STEP; P54829; recombinant STEP, OMFP fluorogenic substrate, fluorescence; inhibition, % at 20 µM; 360,000 tested, 0.25% active; AID 588621;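 active = inhibition at 20 µM, scaled per plate between control wells, above about 37%, limit read from the data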;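 note: 0% = DMSO with enzyme and substrate and 100% = substrate only without enzyme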
Target sequence (P54829 whole entry, looked up): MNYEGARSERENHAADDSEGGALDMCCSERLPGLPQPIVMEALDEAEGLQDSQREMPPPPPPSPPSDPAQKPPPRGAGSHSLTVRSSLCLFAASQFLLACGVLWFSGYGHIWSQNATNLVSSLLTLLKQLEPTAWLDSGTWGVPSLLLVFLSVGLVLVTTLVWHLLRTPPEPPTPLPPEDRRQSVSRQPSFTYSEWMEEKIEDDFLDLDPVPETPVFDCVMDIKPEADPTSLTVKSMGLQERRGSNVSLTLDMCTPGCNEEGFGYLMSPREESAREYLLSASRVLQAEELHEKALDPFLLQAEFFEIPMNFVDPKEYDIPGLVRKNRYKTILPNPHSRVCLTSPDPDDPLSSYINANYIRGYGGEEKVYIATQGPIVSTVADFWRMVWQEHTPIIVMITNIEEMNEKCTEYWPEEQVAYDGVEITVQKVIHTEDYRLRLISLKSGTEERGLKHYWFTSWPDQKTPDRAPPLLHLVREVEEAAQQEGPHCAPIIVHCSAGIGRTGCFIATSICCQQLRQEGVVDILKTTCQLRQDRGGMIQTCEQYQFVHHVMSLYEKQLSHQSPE
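Material: STEP (striatal-enriched tyrosine phosphatase) enzyme, cell-free | Medium: 50 mM Bis-Tris pH 6.0 with 2.5 mM DTT and 0.005% Tween 20 | Read-out: Percent inhibition scaled to no-enzyme and uninhibited-enzyme controls, plate-pattern corrected | Signal: Fluorescence read at 480 nm ex / 540 nm em | Times: 20 min reaction, room temperature, in the dark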
DNMT1 interf DR: shows spectral interference in the DNMT1 beacon assay | shares compounds with DNMT1 block | molecular beacon fluorescence, spectral interference counter-screen | IC50, µM | 200 tested, under 10 active | AID 602382; call rule not given here
DNMT1 confirm: DNMT1 inhibition confirmation, single concentration | shares compounds with DNMT1 block | 2,300 tested, 8% active | inhibition, % at 10 µM | DNMT1 molecular beacon HinP1I cleavage, fluorescence | AID 602385;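 active = average inhibition of at least 30% in the single-concentration confirmation test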
DNMT1 interf: counter-screen for DNMT1 inhibitors: spectral interference. shares compounds with DNMT1 block. DNMT1 molecular beacon spectral interference counterscreen, fluorescence 485/520. activation (fluorescence interference), % at 10 µM. 2,300 tested, 1% active. AID 602387;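 active = activation of at least 30% at 10 µM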;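 note: DNMT1 catalytic domain with a HinP1I cleavage step and a FAM/dabcyl DNA beacon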
Numbers without * were called inactive; x = no result shown. An excerpt weighted towards active compounds, which were near 1.7% of everything screened.

SMILES	LMPTP inh	SUMO1-SIM PPI	DNMT1 block	Scp1 inh	STEP block	DNMT1 confirm	DNMT1 interf	others
Cc1ccc(CSc2nnc(SCC(=O)N/N=C/C=C/c3ccco3)s2)cc1	3	3	52*	-6	0	2	3
CC1(C)CCCN(C(=O)c2coc(=O)c(Br)c2)C1	54*	3	87*	96*	97*	103*	-4	DNMT1 interf DR=>99
NS(=O)(=O)c1ccc(NC(=O)COC(=O)c2ccc([N+](=O)[O-])s2)cc1	0	10	70*	-4	-2	70*	-2	DNMT1 interf DR=>99
Cc1c(-c2ccccc2)n[nH]c1C(=O)NN	-3	4	0	-7	-2	x	x
Cc1ccc(-c2csc3ncn(CC#N)c(=O)c23)cc1	1	11	48	8	-1	5	6
COc1ccc(Cl)cc1NC(=O)C/C(C)=N/NC(=O)C(=O)NCc1ccccc1	1	-6	0	3	0	x	x
Cn1c(SCC(=O)O)nc2sc3c(c2c1=O)CCC3	-3	-1	0	1	1	x	x
COc1ccc(NC(=O)CN2C(=O)NC(C)(Cc3ccc(OC)c(OC)c3)C2=O)cc1 (configuration not stated)	0	1	7	x	-1	x	x
O=C(C=Cc1ccco1)c1ccco1	2	1	11	13	7	x	x
O=C(O)CC1(C(=O)O)CC2C=CC1C2 (configuration not stated)	-2	4	9	x	0	x	x
Cc1ccc(-c2nnc(SCC(=O)Nc3sc(C)c(C)c3C#N)n2C)cc1	-1	-1	52*	-9	-8	3	-4
O=C(O)C1Nc2c(Cl)cc(Cl)c(Cl)c2C2C=CCC12 (configuration not stated)	70*	63*	83*	63*	12	85*	0	DNMT1 interf DR=>99
Cc1ccc(NC(=O)C2(C)CCN2C(=O)Cc2ccc(C(C)(C)C)cc2)cc1C (configuration not stated)	3	5	-14	x	-1	x	x
CCOc1ccc(N(CC(=O)Nc2ccc(C)cc2C)S(C)(=O)=O)cc1	-2	-3	71*	0	-1	-2	0
COc1ccc(/C=C2\C(=O)NC(=O)c3ccccc32)cc1OC	10	8	74*	0	7	-2	1
CN(Cc1ccc(C(C)(C)C)cc1)C(=O)Cc1ccc(S(=O)(=O)N2CCOCC2)s1	1	1	71*	-13	2	3	3
CC(CNC(=O)CN1C(=O)NC2(CCCCC2)C1=O)c1ccccc1 (configuration not stated)	-1	17	3	-5	2	x	x
CCc1ccc(S(=O)(=O)NCCOc2cccc3cccnc23)cc1	2	-6	1	0	0	x	x
Cc1ccc(C)c(N(C(=O)Cn2nnc(-c3cccs3)n2)C(C(=O)NC2CCCC2)c2ccncc2)c1 (configuration not stated)	-2	4	9	0	-4	x	x
O=C(NNc1ccccc1)Nc1cc(Cl)ccc1Cl	1	-2	-3	3	0	x	x
COc1ccc(C2C(C(=O)c3ccccc3)=C(C)Nc3nc4ccccc4n32)cc1OC (configuration not stated)	-2	1	59*	0	3	0	1
CC1(C(=O)NS(=O)(=O)c2cccc(C#N)c2)CCN1C(=O)CC1CC1 (configuration not stated)	-1	0	3	x	-1	x	x
Cc1ccc(-c2cc(C(=O)Nc3ccc(S(=O)(=O)N4CC(C)OC(C)C4)cc3)[nH]n2)c(O)c1 (configuration not stated)	26	7	124*	-7	7	4	0
COc1ccc(NC(=O)C[C@H]2C(=O)N(C3CCCCC3)C[C@@H]2CSC)cc1	-1	6	4	x	0	x	x
Cc1ccc(-n2nc3ccc(NC(=O)/C=C/c4ccco4)cc3n2)cc1	8	6	104*	38	7	18	4
SMILES	LMPTP inh	SUMO1-SIM PPI	DNMT1 block	Scp1 inh	STEP block	DNMT1 confirm	DNMT1 interf	others
O=C1/C(=C/c2ccco2)Oc2c1ccc(O)c2CN1CCCCC1	16	0	79*	14	1	15	11
Cc1ccc(NC2=C/C(=N\S(=O)(=O)c3cccs3)c3ccccc3C2=O)c(C)c1	8	3	32	-9	6	x	x
C[C@@H]1CN([C@H](C)CO)C(=O)CCCn2cc(nn2)CO[C@H]1CN(C)S(=O)(=O)c1ccccc1	-2	6	6	x	-2	x	x
O=CNc1cc(-c2ccoc2)cn2c(-c3ccc(F)cc3)cnc12	1	3	0	x	0	x	x
COc1ccc(-n2nc(C(=O)Nc3ccc(OC)c(OC)c3)c3c4ccccc4n(C)c3c2=O)cc1	3	-4	60*	-3	3	2	4
Cc1ccc(OCCn2ncc3ccccc3c2=O)c(C)c1	0	2	51*	-13	-1	5	7
Cc1cc(NC(=O)c2cncc(Br)c2)ccc1NC(=O)c1cc2ccccc2o1	1	38	75*	4	9	10	-2
Cc1cccn2c(=O)c(C(=O)NCCCN3CC(C)CC(C)C3)c(O)nc12 (configuration not stated)	-3	-6	2	-7	3	x	x
Cn1nccc1C(=O)N(CCN1CCCCC1)CC1CCCN(C2CCCC2)C1 (configuration not stated)	-6	-9	1	-10	-4	x	x
NC(=O)c1c(NC(=O)Cn2nc(C(=O)O)c3ccccc3c2=O)sc2c1CCCC2	1	10	5	-6	-2	x	x
CCC1(c2ccccc2)NC(=O)N(CC(=O)N(C)CC(=O)Nc2cccc(OC)c2)C1=O (configuration not stated)	-2	6	-2	-4	-2	x	x
CCC(C)c1ccc(NC(=O)N2CCOCC2)cc1 (configuration not stated)	-1	0	2	-8	3	x	x
COc1cc(C(=O)N/N=C/c2ccc(OC(=O)c3ccccc3)c(OC)c2)ccc1O	2	-2	-6	5	3	x	x
C=CCN=c1scc(-c2ccco2)n1/N=C/c1ccc(O)c(O)c1O	21	-5	-15	9	3	x	x
Cc1cc(C)c(C#N)c(N2CCCC2)n1	-1	2	0	-6	0	x	x
CSc1ccc(/C=C2\C(=N)N3N=C(CC(=O)N4CCOCC4)SC3=NC2=O)cc1	0	-1	1	19	-2	x	x
Oc1cccc2cc3cccc(O)c3c(O)c12	23	11	87*	2	2	77*	-4	DNMT1 interf DR=>99

Screening data from PubChem BioAssay.
